Calls of active or inactive are those of the source. No cut-off for these calls is given here.
Experiments:
[1] = molecular target: T1, ADP-ribose glycohydrolase MACROD1 (Homo sapiens) (UniProt Q9BQ69); test: Inhibition of recombinant human N-terminal His6-tagged MDO1 (58 to 325 residues) expressed in Escherichia coli Rosetta2 (DE3) at 1 mM using mono-biotin-ADP-ribosylated SRPK2 as substrate after 16 hrs by Western blot analysis
T1 sequence (whole entry): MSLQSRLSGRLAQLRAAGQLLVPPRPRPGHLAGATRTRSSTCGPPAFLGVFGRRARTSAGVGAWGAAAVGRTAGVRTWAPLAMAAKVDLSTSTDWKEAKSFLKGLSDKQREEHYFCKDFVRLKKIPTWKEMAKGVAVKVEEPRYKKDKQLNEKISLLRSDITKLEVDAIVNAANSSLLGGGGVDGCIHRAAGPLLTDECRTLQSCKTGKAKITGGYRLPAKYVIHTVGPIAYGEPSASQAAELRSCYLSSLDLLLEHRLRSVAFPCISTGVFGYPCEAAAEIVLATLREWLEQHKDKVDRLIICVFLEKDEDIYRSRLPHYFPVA
In short: (§1)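 Substrate was SRPK2 mono-biotin-ADP-ribosylated by ARTD10. 2 μM substrate, 2 μM MDO1 and 0.8–1 mM compound were incubated 16 h in 25 mM HEPES pH 7.5, 100 mM NaCl. The reaction was stopped with Laemmli buffer at 95 °C for 5 min, then run on SDS-PAGE and blotted. Detection used streptavidin-HRP with chemiluminescence. Readout was qualitative, against SRPK2-alone and no-inhibitor controls.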

[2] = molecular target: T1, ADP-ribose glycohydrolase MACROD1 (Homo sapiens); test: Inhibition of recombinant human N-terminal His6-tagged MDO1 (58 to 325 residues) expressed in Escherichia coli Rosetta2 (DE3) using mono-biotin-ADP-ribosylated SRPK2 as substrate after 16 hrs by Western blot analysis; in short: as §1
[3] = molecular target: T2, ADP-ribose glycohydrolase MACROD1 (Homo sapiens, UniProt Q9BQ69); test: Binding affinity to human MDO1 by ITC
T2 sequence (Q9BQ69 whole entry): T1 sequence (whole entry)

[4] = molecular target: T1, ADP-ribose glycohydrolase MACROD1 (Homo sapiens); test: Binding affinity to human MDO1 assessed as change in melting temperature by DSF method
In short: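 Thermal shift read-out: a hydrophobic reporter dye binds the exposed protein core as the protein denatures with rising temperature. ΔTm is taken as the stabilization by ligand.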

[5] = molecular target: T3, ADP-ribose glycohydrolase MACROD2 (Homo sapiens) (UniProt A1Z1Q3); test: Inhibition of recombinant MDO2 (7 to 243 residues) (unknown origin) expressed in Escherichia coli Rosetta2 (DE3) at 6.6 mM using mono-ADP-ribosylated SRPK2 as substrate after 1 hr 20 mins by Alphascreen assay
T3 sequence (whole entry): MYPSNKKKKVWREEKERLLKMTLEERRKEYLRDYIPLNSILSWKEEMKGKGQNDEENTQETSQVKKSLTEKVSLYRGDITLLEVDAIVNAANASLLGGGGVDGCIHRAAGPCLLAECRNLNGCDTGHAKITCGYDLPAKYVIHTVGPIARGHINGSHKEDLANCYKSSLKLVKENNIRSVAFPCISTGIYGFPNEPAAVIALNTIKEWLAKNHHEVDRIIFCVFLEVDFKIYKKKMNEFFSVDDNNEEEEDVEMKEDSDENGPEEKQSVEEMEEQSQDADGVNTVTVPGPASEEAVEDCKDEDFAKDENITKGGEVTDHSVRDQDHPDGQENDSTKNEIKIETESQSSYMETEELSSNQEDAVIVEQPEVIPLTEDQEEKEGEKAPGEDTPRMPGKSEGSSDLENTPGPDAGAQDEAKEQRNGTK
In short: (§2)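 AlphaScreen hydrolysis assay run in quadruplicate, with compound from 6.6 mM to 0.66 μM in half-log dilutions. MDO1 or MDO2 (800 nM final) was added, then mono-ADP-ribosylated SRPK2 (50 nM final), and incubated 1 h 20 min at room temperature. Acceptor/donor beads (5 μg/ml final) were added for 3 h in the dark before reading luminescence.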

[6] = molecular target: T1, ADP-ribose glycohydrolase MACROD1 (Homo sapiens); test: Inhibition of recombinant human N-terminal His6-tagged MDO1 (58 to 325 residues) expressed in Escherichia coli Rosetta2 (DE3) at 0.8 mM using mono-biotin-ADP-ribosylated SRPK2 as substrate after 16 hrs by Western blot analysis; in short: as §1
[7] = molecular target: T1, ADP-ribose glycohydrolase MACROD1 (Homo sapiens); test: Inhibition of recombinant human N-terminal His6-tagged MDO1 (58 to 325 residues) expressed in Escherichia coli Rosetta2 (DE3) at 6.6 mM using mono-ADP-ribosylated SRPK2 as substrate after 1 hr 20 mins by Alphascreen assay; in short: as §2

| inhibition [1] | inhibition [6] | SMILES | further results |
| --- | --- | --- | --- |
| inactive | – | COc1ccc(CNc2c(NC[C@H]3O[C@@H](n4cnc5c(N)ncnc54)[C@H](O)[C@@H]3O)c(=O)c2=O)cc1 | – |
| inactive | – | Nc1ncnc2c1ncn2[C@@H]1O[C@H](CNc2c(NCc3ccccc3)c(=O)c2=O)[C@@H](O)[C@H]1O | – |
| – | – | Nc1ncnc2c1ncn2[C@@H]1O[C@H](COP(=O)(O)OP(=O)(O)OC[C@@H]2O[C@H](O)[C@@H](O)[C@H]2O)[C@@H](O)[C@H]1O | inhibition [2]: Active; Kd [3]: 900 nM; ΔTm [4]: 5 °C |
| – | Active | Nc1ncnc2c1ncn2C1OC(CNC(=O)[C@H](CO)NC(=O)OCC2c3ccccc3-c3ccccc32)[C@@H](O)C1O (single isomer, unassigned) | inhibition [5]: inactive; inhibition [7]: inactive |
| inactive | – | Nc1ncnc2c1ncn2C1OC(CNC(=O)CSc2nnnn2-c2ccccc2)[C@@H](O)[C@H]1O (single isomer, unassigned) | – |
| – | – | Nc1ncnc2c1ncn2[C@@H]1O[C@H](COP(=O)(O)O)[C@@H](O)[C@H]1O | inhibition [2]: inactive; ΔTm [4]: < 1 °C |
| – | inactive | Nc1ncnc2c1ncn2[C@@H]1O[C@H](CNc2c(Nc3cccc(O)c3)c(=O)c2=O)[C@@H](O)[C@H]1O | – |
| – | inactive | CCCCNc1c(NC[C@H]2O[C@@H](n3cnc4c(N)ncnc43)[C@H](O)[C@@H]2O)c(=O)c1=O | – |
| inactive | – | Nc1ncnc2c1ncn2C1OC(CNC(=O)[C@@H](N)CO)[C@@H](O)C1O (single isomer, unassigned) | – |
| – | inactive | Nc1ncnc2c1ncn2[C@@H]1O[C@H](CNc2c(Nc3cccc([N+](=O)[O-])c3)c(=O)c2=O)[C@@H](O)[C@H]1O | – |
| inactive | – | Nc1ncnc2c1ncn2C1OC(CNC(=O)[C@H](CC(=O)O)NC(=O)OCC2c3ccccc3-c3ccccc32)[C@@H](O)C1O (single isomer, unassigned) | – |
| inactive | – | Nc1ncnc2c1ncn2C1OC(CNC(=O)Cc2nnn[nH]2)[C@@H](O)[C@H]1O (single isomer, unassigned) | – |
| – | inactive | Nc1ncnc2c1ncn2[C@@H]1O[C@H](CNc2c(NCc3ccc(F)cc3)c(=O)c2=O)[C@@H](O)[C@H]1O | – |
| – | – | Nc1ncnc2c1ncn2[C@@H]1O[C@H](COP(=O)(O)OP(=O)(O)O)[C@@H](O)[C@H]1O | inhibition [2]: inactive; ΔTm [4]: < 1 °C |
| Active | – | Cc1ccc(CNc2c(NC[C@H]3O[C@@H](n4cnc5c(N)ncnc54)[C@H](O)[C@@H]3O)c(=O)c2=O)cc1 | inhibition [5]: inactive; inhibition [7]: inactive |

— ChEMBL document CHEMBL4219116, “Adenosine analogs bearing phosphate isosteres as human MDO1 ligands” (Bioorg Med Chem, 2018)
